UHRF1 MBD2 ctr: UHRF1 methylated DNA binding inhibitors, primary screen, counter-screen for MBD2 inhibitor project, biochemical, TR-FRET, human UHRF1, single concentration | UHRF1 binding to methylated oligo | AID 687016, 2013 | E3 ubiquitin-protein ligase UHRF1 (Homo sapiens), Q96T88 | inhibition, % at 4.4 µM | 0.75% of 370,000 active; in the data active = inhibition above about 21%;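 note: UHRF1 SRA domain binding a hemimethylated CpG hairpin DNA probe; 0% = median of test compound wells and 100% = reference inhibitor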
TDP2 absorb: human TDP2 enzyme inhibitors, primary screen, biochemical, epi absorbance, recombinant enzyme. Tyrosyl-DNA phosphodiesterase 2 (Homo sapiens), O95551. T5PNP hydrolysis, p-nitrophenol absorbance 415 nm. inhibition, % at 12.8 µM. 0.34% of 370,000 active;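 active = inhibition above the mean of all tested compounds plus 3 SD, set per campaign, cut at about 25% in these data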;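 note: 0% = DMSO with enzyme and 100% = buffer with substrate but no TDP2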
Target sequence (O95551 whole entry, looked up): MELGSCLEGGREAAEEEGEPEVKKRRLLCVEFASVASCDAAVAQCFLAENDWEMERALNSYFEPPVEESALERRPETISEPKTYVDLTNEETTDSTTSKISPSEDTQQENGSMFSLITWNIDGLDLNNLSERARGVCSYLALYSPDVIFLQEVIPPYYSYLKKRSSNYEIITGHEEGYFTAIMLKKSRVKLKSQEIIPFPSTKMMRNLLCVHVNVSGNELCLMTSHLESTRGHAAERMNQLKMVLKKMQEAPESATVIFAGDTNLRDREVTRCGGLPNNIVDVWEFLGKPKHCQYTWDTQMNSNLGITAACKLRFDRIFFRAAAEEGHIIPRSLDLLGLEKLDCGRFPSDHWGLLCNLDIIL
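Read-out basis: percent inhibition. System: recombinant human TDP2. Buffer or medium: Mg2+-containing Tris-HCl buffer, pH 7.5. Repeats: single replicate. Timing: reaction 2 h, 37 °C. Benchmarks: high control without enzyme, low control DMSO plus TDP2. Probe or stimulus: 5 mM T5PNP. Doses: 12.8 µM only. Measured by: epi absorbance of p-nitrophenol freed from T5PNP by hydrolysis.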
MBD2 DNA inh: inhibitors of MBD2 binding to methylated DNA, primary screen, biochemical, TR-FRET, DNA-binding domain, human; Methyl-CpG-binding domain protein 2 (Homo sapiens), Q9UBB5; MBD2 binding to methylated oligonucleotide; inhibition, % at 4.4 µM; 0.31% of 370,000 active; AID 686964, 2013; in the data active = inhibition above about 13%
LEDGF integ inh: blockers of LEDGF/p75-dependent integrase strand transfer – biochemical, TR-FRET, high throughput, primary screen | inhibition, % at 3.7 µM | TR-FRET IN-LEDGF/p75 DNA integration, Eu/Cy5 | AID 743269, 2014 | 0.64% of 370,000 active | HIV-1 integrase (with human LEDGF/p75);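 active = inhibition above the screen-wide mean plus 3 SD, cut at about 13% in these data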;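 note: signal is the Cy5 over europium emission ratio at 671 and 618 nm; 0% = plate median of compound wells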
IN multimer up: HIV-1 IN multimer formation enhancers, counter-screen for LEDGF/p75 integration inhibitor project, biochemical, TR-FRET | shares compounds with LEDGF integ inh | TR-FRET HIV-1 integrase multimerization | activation, % at 7.7 µM | 17% of 2,000 active; in the data active = activation above about 8.9%
TR-FRET interf: TR-FRET optical interference artefacts, confirmation, artefact control for LEDGF/p75-dependent integration inhibitor project, biochemical, HIV-1 IN multimerization. inhibition, % at 7.7 µM. TR-FRET optical interference counterscreen. 2,000 tested, under 10 active. shares compounds with LEDGF integ inh;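 active = inhibition above the mean over all tested compounds plus 3 SD, which no compound reached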;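 note: 0% = integrase with antibodies and DMSO and 100% = antibodies without integrase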
LEDGF integ conf: inhibitors of HIV-1 IN-LEDGF/p75 DNA integration, confirmation, biochemical, TR-FRET | inhibition, % at 3.7 µM | 36% of 2,000 active | AID 1053136, 2014 | shares compounds with LEDGF integ inh | TR-FRET LEDGF/p75-dependent HIV-1 integration; in the data active = inhibition above about 14%
* marks the source's active call; other numbers are inactive results; / = no result given. In the library only some 1.6% were active in any assay of this set; here they are far more common.

SMILES	UHRF1 MBD2 ctr	TDP2 absorb	MBD2 DNA inh	LEDGF integ inh	IN multimer up	TR-FRET interf	LEDGF integ conf
CCC[C@H]1[C@@H](NC(=O)c2ccc(Cl)c(C(F)(F)F)c2)CC[C@@]23CCCN2C(=O)CCC[C@@H]13	-1	2	2	-2	/	/	/
O=C(C(O)c1ccc(Br)cc1)N1CCC(Nc2ccc3[nH]ncc3c2)CC1 (stereo not drawn)	-5	4	-3	17*	5	-25	1
Cc1coc2c1c(C)cc1oc(=O)c(Cc3ccccc3)c(C)c12	-1	7	1	15*	-4	20	4
CC(C)C[C@H]1COc2cccc(F)c2S(=O)(=O)N1Cc1cn(CCC2OCCCO2)nn1	-3	5	-3	0	/	/	/
COc1ccc(NC(=S)N(CCCN2CCCCC2)Cc2cccs2)cc1	-4	-1	0	87*	0	-2	-6
CCOc1cc(/C=N\NC(=O)c2ccc(C)nc2)ccc1OC(=O)c1ccc(F)cc1	3	-5	3	-7	/	/	/
CCOP(=O)(O)c1ccccc1OCCOc1ccccc1P(=O)(O)OCC	4	5	-1	-3	/	/	/
Cc1ccnc(NC(=S)NC(=O)/C=C/c2ccco2)c1	1	-2	0	16*	0	-2	9
COc1ccc2cc(-c3cn(C(=O)N(c4ccccc4)c4ccccc4)nn3)ccc2c1	1	-8	-2	3	/	/	/
COc1ccccc1N1C(=O)CC(Nc2ccc(N3CCOCC3)cc2)C1=O (stereo not drawn)	1	11	0	15*	1	-3	-3
CCOc1nc(Nc2ccccc2)nc(OCC)n1	-3	-19	-6	24*	1	-3	11
CCCC1CCC2(CC1)CCC2OC(=S)NCCc1ccc(Cl)cc1 (stereo not drawn)	0	5	1	4	/	/	/
CC1CCN(c2ccc(C(=O)O)cc2NS(=O)(=O)c2cccc3cccnc23)CC1	0	3	-2	-3	/	/	/
O=C(N[C@H](C(=O)N1CCC[C@H]1C(=O)NC1CCCC1)c1ccccc1)C1CC1	0	-1	-2	3	/	/	/
C=CCn1c(SCC(=O)c2ccc(O)c(O)c2)nnc1-c1cccnc1	25*	-7	6	16*	45*	-161	60*
O=C(CSc1nnc(-c2ccco2)c(-c2ccco2)n1)Nc1ccccc1	41*	-7	11	38*	3	-15	55*
Cc1ccc(-n2nc3c(c2NC(=O)c2ccc(Br)o2)CSC3)c(C)c1	-2	-3	-2	15*	0	-1	49*
CCOc1ccc(NC(=O)CN(C)c2ccc(S(=O)(=O)N3CCOCC3)cn2)cc1OCC	41*	4	-3	15*	1	-4	-2
COCc1cc(=O)n2[nH]c(N)nc2n1	4	2	-3	-1	/	/	/
O=C(c1cn(-c2ccccc2)nc1-c1ccncc1)n1nnc2ccccc21	-4	6	-4	16*	1	-7	0
COC(=O)c1c(-c2ccc(OC)cc2)c2c(c3c4cc(F)ccc4n(S(=O)(=O)c4ccc(C)cc4)c13)C(=O)N(C)C2	-3	0	-2	-4	/	/	/
C/C(C=NNC(=O)c1cc(-c2ccc(Cl)cc2)n[nH]1)=C\c1ccccc1	-1	-4	-1	-1	/	/	/
COc1ccccc1/C=C/C(=O)Oc1cccc2cccnc12	-2	-12	-1	-3	/	/	/
COC(=O)C1CN(Cc2cn(Cc3ccccc3)nn2)CCS(=O)(=O)N1Cc1ccc(C)cc1 (stereo not drawn)	0	9	1	-4	/	/	/
CC(=O)NNC(=O)c1sc(=S)n(C)c1C	3	-10	1	22*	1	-5	1
SMILES	UHRF1 MBD2 ctr	TDP2 absorb	MBD2 DNA inh	LEDGF integ inh	IN multimer up	TR-FRET interf	LEDGF integ conf
O=C(Nc1ccccc1N1CCCCC1)c1ccc(OC(F)F)cc1	2	5	-2	36*	1	-4	4
O=C(NC1CCCCN(Cc2ccc(Cl)cc2)C1=O)c1ccc(COc2ccccc2)cc1 (stereo not drawn)	3	-1	-2	-2	/	/	/
COc1ccc(N(CC(=O)Nc2cccc(N(C)S(C)(=O)=O)c2)S(=O)(=O)c2ccccc2)cc1Cl	-2	-1	-4	44*	2	-8	-3
O=C(NC1CCN(Cc2ccccc2)CC1)c1cccc(OC(F)F)c1	0	-7	-2	-1	/	/	/
COc1cccc(C=Nc2ccc(N3CCOCC3)cc2)c1O	1	24	1	18*	2	-8	-3
Cc1ccn(CCC(=O)N2CCCC(N3CCN(c4ccccc4C)CC3)C2)n1 (stereo not drawn)	-1	3	4	58*	-1	4	0
COc1cc(F)c(S(=O)(=O)N2CCCN(S(=O)(=O)c3cccc(N)c3)CC2)c(F)c1	0	13	5	0	/	/	/
CCc1nc(NCc2cccs2)c2nnn(Cc3ccccc3)c2n1	-2	3	3	16*	0	-1	8
CC(C)NC(=O)N[C@@H]1C[C@@H]2O[C@H](CO)CC[C@@H]2O[C@@H]1CCc1ccc(-c2ccccc2F)cc1	2	-6	8	-4	/	/	/
Nc1ccn([C@@H]2O[C@H](C(=O)Nc3cc(C(F)(F)F)cc(C(F)(F)F)c3)[C@@H](O)[C@H]2O)c(=O)n1	-2	-12	-3	8	/	/	/
Oc1cccc(/C=N/NC(=S)Nc2cccnc2)c1O	-8	2	5	33*	21*	-106	30*
COc1cc(COC(=O)c2cnc(C)cn2)c(OC)cc1Br	0	14	-1	37*	3	-16	4
Oc1ccccc1/C=N/c1c(-c2ccco2)nc2ccccn12	4	6	-8	20*	3	-13	4
O=C1c2ccccc2C(=O)c2c1cccc2N1CCCC1	12	13	-4	30*	3	-11	2
Cc1ccccc1C(=O)NC1CCCCN(Cc2cccc(C(F)(F)F)c2)C1=O (stereo not drawn)	-1	1	-2	-2	/	/	/
COC(=O)c1c(NC(=O)C2CCCCC2)sc2c1CCN(C(C)C)C2	3	1	4	-2	/	/	/
O=C(NCc1ccccc1)c1cc(-c2ccco2)on1	0	-3	3	16*	0	0	1

Screening data: PubChem BioAssay, The Scripps Research Institute Molecular Screening Center
